Source: PubChem (The Scripps Research Institute Molecular Screening Center)
Rows were chosen to be rich in hits. Some 3% of all compounds tested hit in one or more screens of this group.
5-HT1A blocker – human 5-HT1a receptor antagonists, primary screen, cell-based, CHO, Ga15 NFAT-bla reporter | CHO 5-HT1a Ga15 NFAT-bla reporter, antagonist mode | inhibition, % at 10 µM | 5-hydroxytryptamine receptor 1A (Homo sapiens), P08908 | AID 612, 2007 | 0.68% of 62,000 active;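 active means inhibition above the mean of all tested compounds plus 3 SD, cut at about 43% in these data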;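 further: receptor stimulated by 5-CT agonist at 100 nM near EC80; beta-lactamase reporter measured by ratiometric fluorescence of a cleavable substrate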
5HT1E antag – 5-HT1E receptor antagonists, primary screen, cell-based, HTS. 5-hydroxytryptamine receptor 1E (Homo sapiens), P28566. CHO 5-HT1E Ga15 NFAT-bla reporter, FRET, antagonist. inhibition, % at 6 µM. 0.99% of 65,000 active;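 active means inhibition above a set limit, the mean inhibition across every tested compound plus 3 SD, cut at about 29% in these data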;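 further: signal is the 460 over 535 nm emission ratio of beta-lactamase substrate; 0% = agonist plus DMSO wells and 100% = wells without agonist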
Target sequence (P28566 whole entry, looked up): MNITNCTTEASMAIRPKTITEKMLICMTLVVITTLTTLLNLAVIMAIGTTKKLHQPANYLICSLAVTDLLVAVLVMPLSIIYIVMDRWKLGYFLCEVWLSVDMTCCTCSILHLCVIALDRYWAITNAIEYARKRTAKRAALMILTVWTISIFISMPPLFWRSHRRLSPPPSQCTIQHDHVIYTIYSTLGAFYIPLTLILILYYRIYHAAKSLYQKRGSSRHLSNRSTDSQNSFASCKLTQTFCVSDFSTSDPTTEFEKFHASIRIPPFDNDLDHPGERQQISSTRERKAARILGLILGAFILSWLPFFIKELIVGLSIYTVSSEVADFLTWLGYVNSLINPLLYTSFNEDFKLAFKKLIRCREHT
S1P1 ag-PAM – S1P1 agonists and agonism potentiators, primary screen, cell-based, primary and confirmation screens, CRE-bla reporter | 0.57% of 56,000 active | activation, % at 9.5 µM | AID 449, 2006 | Sphingosine 1-phosphate receptor 1 (Homo sapiens), P21453 | S1P1 CRE-bla cells, forskolin, beta-lactamase FRET, potentiator mode; S1P1 agonist co-added at EC20, 2 nM; 100% = saturating reference agonist, 0% = basal;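 active means activation above a cutoff set at the mean activation of all tested compounds plus 3 SD, cut at about 54% in these data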;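 further: forskolin at 4 µM as EC80 and the EC20 agonist is SEW2871; 100% = SEW2871 at its EC100 plus forskolin at EC80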
5HT1E ag – 5-HT1E receptor agonists, primary screen, cell-based, HTS | CHO 5-HT1E Ga15 NFAT-bla reporter, FRET; 0% DMSO wells, 100% control agonist wells | 5-hydroxytryptamine receptor 1E (Homo sapiens), P28566 | AID 574, 2007 | 0.69% of 65,000 active | activation, % at 6 µM;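 active means activation above a set limit, the screen-wide mean activation plus 3 SD, cut at about 8.5% in these data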;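 further: 100% = positive control agonist at 1 µM giving full maximal response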
5HT1a ag – human 5-HT1a receptor agonists, primary screen, cell-based, CHO, Ga15 NFAT-bla reporter; CHO 5-HT1a Ga15 NFAT-bla reporter, FRET ratio; 0% basal, 100% maximal reference agonist; activation, % at 10 µM; 0.56% of 65,000 active; AID 567, 2006;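 active means activation above the screen-wide mean activation plus 3 SD, cut at about 19% in these data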;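 further: 0% = DMSO wells and 100% = 5-CT at EC100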
S1P3 ag – human S1P3 receptor agonists, primary screen, cell-based, primary and confirmation, NFAT-BLA reporter. AID 373, 2006. 0.1% of 60,000 active. activation, % at 4.5 µM. Sphingosine 1-phosphate receptor 3 (Homo sapiens), Q99500. S1P3 NFAT-BLA reporter cells, agonism, FRET ratio; relative to 1 µM S1P, basal subtracted;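 active means activation above the screen-wide mean plus 3 SD, cut at about 4.5% in these data, passing the limit was not always enough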
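Measure – % activation relative to 1 µM S1P (100%), per plate · System – stable CHO line with human S1P3, Gα16, NFAT-BLA reporter · Timing – cells plated overnight, compound 4 h 37 °C, substrate 2 h RT · Technique – fluorescent BLA substrate, ex 405 nm, em 460/535 nm ratio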
Active calls of the source: *; · = no result given.

SMILES | 5-HT1A blocker | 5HT1E antag | S1P1 ag-PAM | 5HT1E ag | 5HT1a ag | S1P3 ag
COc1ccccc1N1CCN(C2=CC(=O)CCC2)CC1 | 18 | 0 | · | 32* | 6 | ·
COCCOC(=O)C1=C(C)NC2=C(C(=O)CC(C)(C)C2)C1c1cc2c(cc1Br)OCO2 (stereo not given) | 9 | -4 | -39 | 0 | 0 | -1
c1ccc(-c2ccc(-c3nc(-c4cccnc4)no3)cc2)cc1 | -40 | 0 | 82* | -1 | -3 | -1
COc1ccc(-c2cc(C(F)(F)F)nc(N3CCCCCC3)n2)cc1 | -7 | -10 | · | 1 | 3 | ·
CC(C)Cc1nc2oc3c(NCc4cccnc4)ncnc3c2c2c1CCC2 | -2 | 35* | -59 | 2 | 0 | 0
O=C(NCCOc1nc(N2CCCCC2)nc(N2CCOCC2)n1)Nc1ccccc1 | 1 | 2 | · | 2 | 1 | -1
O=C(NCc1ccccc1)N1CCN(c2ccccc2F)CC1 | -4 | 1 | 9 | 0 | 2 | 0
CCCOc1ccc(N2C(=O)CC(N3CCN(c4nc5ccccc5s4)CC3)C2=O)cc1 (stereo not given) | -18 | -18 | -16 | 4 | 1 | -2
COC(=O)c1ccsc1NC(=O)CN1C(=O)CCC1=O | 7 | -2 | 6 | 0 | 1 | -2
CCOC(=O)c1[nH]c2ccc(OC)cc2c1NC(=O)OC | 5 | -9 | -6 | 0 | -3 | 0
Cc1cc(NCCN2CCOCC2)n2nc(C)c(-c3ccccc3)c2n1 | 10 | 24 | 8 | 0 | -1 | -2
O=C(c1ccc(F)cc1)C(CN1CCOCC1)c1ccccc1 (stereo not given) | 69* | 51* | 75 | 0 | 0 | -2
Cn1c(C(=O)N2CCCc3ccccc32)cc2sccc21 | 2 | -3 | 86* | -1 | -2 | 1
CCCCS(=O)(=O)/C=C\C1C2C=CC(C2)C1S(=O)(=O)CCCC (stereo not given) | 2 | 6 | -17 | 0 | -2 | -1
Cc1cc(NC(=O)CCCSc2nc(-c3ccco3)cc(C(F)(F)F)n2)no1 | -1 | -6 | · | 6 | 0 | -1
CCOC(=O)C1CCN(c2ncnc3c2cnn3-c2ccccc2)CC1 | 1 | 7 | 1 | 0 | 30* | -1
NC(=O)c1c(NC(=O)c2cccs2)sc2c1CCCCCC2 | -3 | -15 | 12 | 11* | 0 | 0
O=C(Nc1ccccc1N1CCCC1)c1ccc(Br)o1 | -5 | -9 | -8 | 0 | 1 | 0
c1ccc(Cn2nnc3c(N4CCN(Cc5ccc6c(c5)OCO6)CC4)ncnc32)cc1 | 5 | 5 | 20 | 0 | -1 | 0
CCCc1cc(C(=O)N(C2CCCCC2)C2CCCCC2)no1 | 3 | 3 | 13 | 0 | -2 | 58*
CCS(=O)(=O)CCSc1nc2ccccc2o1 | -9 | -1 | · | 1 | 0 | 0
O=C(Nc1nnc(-c2ccccc2)o1)c1nc2ccccc2s1 | 32 | -10 | 20 | 2 | 1 | 1
Cc1c(CCC#N)c(N2CCN(C3CCCCC3)CC2)n2c(nc3ccccc32)c1C#N | · | 0 | 4 | -1 | 2 | -4
O=C(Nc1ccc(N2CCOCC2)cc1)Nc1ccc2nc(-c3ccco3)c(-c3ccco3)nc2c1 | 40 | 67* | · | 0 | -1 | 0
COCCCN(C(=O)Nc1ccccc1)C(C)c1ccncc1 (stereo not given) | -6 | -4 | -11 | 0 | -2 | -1
SMILES | 5-HT1A blocker | 5HT1E antag | S1P1 ag-PAM | 5HT1E ag | 5HT1a ag | S1P3 ag
Cc1ccc(CNC(=O)Cn2c(=O)oc3ccccc32)o1 | 12 | 10 | 7 | 1 | -1 | -1
Cc1ccc(-n2c(Cc3cccn3C)nnc2SCC(=O)NCc2ccc3c(c2)OCO3)cc1 | 2 | -12 | -49 | 0 | -4 | 0
CCCc1cc(C(=O)Nc2sc(C)c(CC)c2C#N)no1 | -24 | -15 | 74* | 0 | -5 | -1
COc1ccc2nc(SCC(N)=O)[nH]c2c1 | -4 | -5 | -16 | -1 | -2 | -1
CN(C)c1ccnc(NCc2ccccc2)c1C#N | 10 | 10 | 1 | 0 | 20* | 0
CCN(CC)c1ccc2cc(NC(=O)CCC(=O)O)c(=O)oc2c1 | 40 | 55* | 58* | 0 | -3 | -2
Clc1ccc(COn2nnc3ccccc32)c(Cl)c1 | 8 | 3 | 18 | 0 | -2 | 0
CC(=O)NCc1ccc(-c2csc(N)n2)s1 | -12 | -9 | -12 | 14* | -3 | 1
COC(=O)c1ccccc1NC(=O)CSc1nc(-c2ccco2)cc(C(F)(F)F)n1 | 28 | 50* | 8 | -1 | -2 | -2
CC1(C(=O)NCc2cccnc2)CCC(=O)N1Cc1cccs1 (stereo not given) | -9 | -7 | 1 | 0 | -2 | -1
CC1=C(C(=O)OC2CCCCC2)C(c2ccc(C)o2)C2=C(CCCC2=O)N1 (stereo not given) | 25 | 30* | 14 | 0 | -2 | -2
CCOC(=O)/C=C1\NC(C)(C)Cc2cc(OC)c(O)cc21 | -6 | 7 | -6 | 1 | -4 | 1
CCOc1ccc(C(=O)Nc2c(C(N)=O)oc3ccccc23)cc1 | -4 | 12 | 54* | 0 | -5 | 0
COc1ccccc1C(=O)N1CCc2ccccc21 | 7 | -1 | -5 | 20* | -4 | 0
O=C(CSc1nc2ccccc2s1)Nc1ncccn1 | 0 | -7 | -22 | 1 | -2 | -1
CN(C)CCN(Cc1ccccc1)c1ccccn1 | · | -2 | 9 | 0 | 1 | -4
Cc1ccc(C)c(N2CCN(CC(=O)Nc3ccc4[nH]c(=O)[nH]c4c3)CC2)c1 | 8 | -9 | -4 | 23* | 0 | -1
NC1C2CN(c3nc4c(cc3F)c(=O)c(C(=O)O)cn4-c3ccc(F)cc3F)CC12 (stereo not given) | -59 | -3 | 22 | 1 | 4 | -1
O=C1CC(NC23CC4CC(CC(C4)C2)C3)C(=O)N1c1ccc2c(c1)OCO2 (stereo not given) | 16 | 10 | · | 0 | -3 | -1
